In ChEMBL document CHEMBL1153760, “Identification and structure-activity relationships of chromene-derived selective estrogen receptor modulators for treatment of postmenopausal symptoms” (J Med Chem, 2009):
Activity calls are given as the source filed them. The rule behind the calls is not given here.

Columns and labels:
Rattus norvegicus [1] = assay: Uterotropic activity in rat assessed as stimulation of estrone-induced uterine weight at 1 mg/kg, po QD after 3 days; format: functional; conditions: Uterus, 72 h
Estrogen receptor [2] = molecular target: T1, Estrogen receptor (Homo sapiens, UniProt P03372); assay: Antagonist activity at estrogen receptor in human Ishikawa cells assessed as 17-beta-estradiol-induced alkaline phosphatase activity after 3 days by chemiluminescence assay; format: functional, cell-based
T1 sequence (P03372 whole entry): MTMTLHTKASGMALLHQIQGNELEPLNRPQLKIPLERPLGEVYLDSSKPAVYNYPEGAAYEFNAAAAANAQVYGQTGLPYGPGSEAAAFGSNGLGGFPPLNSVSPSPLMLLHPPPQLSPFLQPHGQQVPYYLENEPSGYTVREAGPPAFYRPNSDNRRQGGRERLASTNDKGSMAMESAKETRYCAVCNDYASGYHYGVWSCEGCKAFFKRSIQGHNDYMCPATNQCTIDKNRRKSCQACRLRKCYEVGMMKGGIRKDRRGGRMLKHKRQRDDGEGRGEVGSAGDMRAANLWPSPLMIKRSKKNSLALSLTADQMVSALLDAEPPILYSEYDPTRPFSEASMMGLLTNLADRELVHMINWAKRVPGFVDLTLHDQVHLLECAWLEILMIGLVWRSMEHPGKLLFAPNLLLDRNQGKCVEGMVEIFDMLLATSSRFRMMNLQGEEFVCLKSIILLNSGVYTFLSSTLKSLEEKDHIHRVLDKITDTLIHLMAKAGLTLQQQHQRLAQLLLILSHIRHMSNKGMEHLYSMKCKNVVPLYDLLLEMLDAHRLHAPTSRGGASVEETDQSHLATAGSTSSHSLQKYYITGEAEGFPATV

Estrogen receptor [3] = molecular target: T1, Estrogen receptor; assay: Displacement of radiolabeled estrogen from estrogen receptor alpha by scintillation counting
Rattus norvegicus [4] = species: Rattus norvegicus; assay: animal or person; format: functional; conditions: Uterus, 72 h, route oral
Estrogen receptor beta = Estrogen receptor beta (Homo sapiens, UniProt Q92731); assay: Inhibition of fluormone ES2 binding to estrogen receptor beta after 1 hr by fluorescence polarization assay
Rattus norvegicus [5] = assay: Decrease in tail skin temperature rise in morphine-addicted Sprague-Dawley rat hot flush model at 0.3 mg/kg, po administered daily measured for 60 mins after naloxone-induced morphine withdrawal; format: functional, organism-based; parameters: dose 0.3 mg/kg
Outline: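 Ovariectomized adult female Sprague-Dawley rats (3 months), 8-25 per group; oral gavage starting 6 days post-ovariectomy, sesame oil vehicle, suspension. Morphine given sc at 75 and 150 mg on treatment days 3 and 5. On the last day, under ketamine (80 mg/kg, im), tail thermistor; baseline about 20 min, then naloxone 2.0 mg/kg sc and tail skin temperature recorded 60 min. Multiple comparisons at each time point.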

Rattus norvegicus [6] = assay: Decrease in bone resorption in ovariectomized rat assessed as decrease in urine deoxypyridinoline level at 0.1 mg/kg, po administered daily measured after 6 weeks; format: functional, organism-based; parameters: dose 0.1 mg/kg
Outline: (§1)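 Adult (>6 months) female rats, housed singly on a casein-based diet, ovariectomized under sterile conditions and anesthesia; 6-14 per group. From 24 h after surgery, daily oral gavage of an aqueous suspension in 0.5% Methocel for 2 or 6 weeks. […] Urine deoxypyridinoline measured as bone-resorption marker.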

Rattus norvegicus [7] = assay: Increase in vaginal fluidity in ovariectomized rat at 0.1 mg/kg, po administered daily measured after 6 weeks by cytology analysis; format: functional, organism-based; parameters: dose 0.1 mg/kg
Outline: (§2)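 Ovariectomized adult female rats dosed daily by oral gavage (0.5% Methocel suspension) for 2 or 6 weeks from 24 h after surgery. Vaginal fluid collected with a cotton swab and its absolute weight determined per animal.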

[8] = Tmax in rat at 10 mg/kg, po administered as single dose by LC-MS/MS analysis; format: ADME, organism-based; parameters: dose 10 mg/kg, route oral; conditions: in vivo
Outline: (§3)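 Single-dose rat pharmacokinetics. IV dosing at 1-3 mg/kg as a solution in 10% β-cyclodextrin; oral gavage at 10 mg/kg as a uniform suspension in 0.5% methylcellulose. Blood (0.5 mL) collected into heparinized tubes by orbital sinus puncture after dosing. Plasma extracted into acetonitrile with an internal standard and analysed by LC-MS-MS against standards to obtain PK parameters.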

[9] = AUC in rat at 10 mg/kg, po administered as single dose by LC-MS/MS analysis; format: ADME, organism-based; parameters: dose 10 mg/kg, route oral; conditions: plasma; outline: as §3
[10] = Oral bioavailability in rat at 10 mg/kg administered as single dose by LC-MS/MS analysis; format: ADME, organism-based; conditions: in vivo; outline: as §3
[11] = Half life in rat at 10 mg/kg, po administered as single dose by LC-MS/MS analysis; format: ADME, organism-based; parameters: dose 10 mg/kg, route oral; conditions: in vivo; outline: as §3
[12] = Cmax in rats after 10 mg/kg oral dose; format: ADME, organism-based; parameters: dose 10 mg/kg, route oral; conditions: rat, in vivo; outline: as §3
Rattus norvegicus [13] = assay: Decrease in bone resorption in ovariectomized rat assessed as decrease in urine deoxypyridinoline level at 1.4 mg/kg, po administered daily measured after 6 weeks; format: functional, organism-based; parameters: dose 1.4 mg/kg
Rattus norvegicus [14] = assay: Decrease in tail skin temperature rise in morphine-addicted Sprague-Dawley rat hot flush model at 1.4 mg/kg, po administered daily measured for 60 mins after naloxone-induced morphine withdrawal; format: functional, organism-based; parameters: dose 1.4 mg/kg
Outline: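 Adult female Sprague-Dawley rats (3 months), 8-25 per group, ovariectomized; oral gavage started 6 days post-surgery; morphine suspension 75 and 150 mg sc on treatment days 3 and 5; last day ketamine 80 mg/kg im, tail thermistor baseline ~20 min, naloxone 2.0 mg/kg sc, tail skin temperature for 60 min; multiple comparisons per time point.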

Rattus norvegicus [15] = assay: Increase in uterine weight in ovariectomized rat osteopenia model at 1.4 mg/kg, po administered daily measured after 6 weeks; format: functional, organism-based; parameters: dose 1.4 mg/kg
Rattus norvegicus [16] = assay: Estrogenic activity in ovariectomized rat assessed as minor increase in uterine epithelial thickness at 1.4 mg/kg, po administered daily measured after 6 week by immunohistochemical analysis; format: functional, organism-based; parameters: dose 1.4 mg/kg
Rattus norvegicus [17] = assay: Increase in uterine weight in ovariectomized rat osteopenia model at 1 mg/kg, po administered daily measured after 6 weeks; format: functional, organism-based; parameters: dose 1 mg/kg
Rattus norvegicus [18] = assay: Increase in vaginal secretion in ovariectomized rat at 1 mg/kg, po administered daily measured after 2 weeks […]; format: functional, organism-based; parameters: dose 1 mg/kg; outline: as §2
Rattus norvegicus [19] = assay: Effect on bone turnover in ovariectomized rat assessed as prevention of tibial bone density at 1 mg/kg, po administered daily measured after 6 weeks by ex vivo peripheral quantitative computerized tomography; format: functional, organism-based; parameters: dose 1 mg/kg
Rattus norvegicus [20] = assay: Decrease in bone resorption in ovariectomized rat assessed as decrease in urine deoxypyridinoline level at 1 mg/kg, po administered daily measured after 6 weeks; format: functional, organism-based; parameters: dose 1 mg/kg; outline: as §1
Rattus norvegicus [21] = assay: Estrogenic activity in ovariectomized rat assessed as minor increase in uterine epithelial thickness at 1 mg/kg, po administered daily measured after 6 week by immunohistochemical analysis; format: functional, organism-based; parameters: dose 1 mg/kg

Estrogen receptor beta, sequence (Q92731 whole entry): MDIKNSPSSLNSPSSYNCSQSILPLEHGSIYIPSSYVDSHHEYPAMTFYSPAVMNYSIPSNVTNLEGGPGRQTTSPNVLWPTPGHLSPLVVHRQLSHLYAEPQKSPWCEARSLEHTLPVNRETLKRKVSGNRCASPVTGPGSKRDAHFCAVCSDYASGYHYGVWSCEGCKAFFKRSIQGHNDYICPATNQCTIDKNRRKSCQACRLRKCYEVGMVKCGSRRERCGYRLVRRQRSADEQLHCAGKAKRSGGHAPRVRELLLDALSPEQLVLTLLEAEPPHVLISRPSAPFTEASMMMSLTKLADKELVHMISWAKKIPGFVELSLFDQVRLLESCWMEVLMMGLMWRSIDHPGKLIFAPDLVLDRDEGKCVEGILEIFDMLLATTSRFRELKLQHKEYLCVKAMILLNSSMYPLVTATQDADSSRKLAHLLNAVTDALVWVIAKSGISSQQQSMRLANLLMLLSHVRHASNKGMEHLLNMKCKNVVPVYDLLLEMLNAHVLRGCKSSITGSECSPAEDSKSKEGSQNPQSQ

## CC(C)N(CCOc1ccc([C@@H]2Oc3cc(O)ccc3C3=C2c2ccc(O)cc2OCC3)cc1)C(C)C
Rattus norvegicus [1]
  stimulation at 1 mg/kg: 80%
Estrogen receptor [2]
  IC50: 35 nM
Estrogen receptor [3]
  IC50: 5.6 nM
Rattus norvegicus [4]
  inhibition in vivo at 1 mg/kg: 30%
Estrogen receptor beta
  IC50: 18.5 nM

## CN(C)CCOc1ccc([C@@H]2Oc3ccccc3C3=C2c2ccc(O)cc2OCC3)cc1
Rattus norvegicus [1]
  stimulation at 1 mg/kg: 70%
Rattus norvegicus [4]
  inhibition in vivo at 1 mg/kg: 18%
Estrogen receptor beta
  IC50: 23 nM

## C#C[C@]1(O)CC[C@H]2[C@@H]3CCc4cc(O)ccc4[C@H]3CC[C@@]21C
Rattus norvegicus [5]
  Activity: Active
Rattus norvegicus [6]
  Activity: Active
Rattus norvegicus [7]
  Activity: Active

## CN(C)CCOc1ccc([C@@H]2Oc3cc(O)ccc3C3=C2c2ccc(O)cc2OCC3)cc1
Rattus norvegicus [1]
  stimulation at 1 mg/kg: 100%
Estrogen receptor [2]
  IC50: 405 nM
Estrogen receptor [3]
  IC50: 11 nM
Rattus norvegicus [4]
  inhibition in vivo at 1 mg/kg: 0%
Estrogen receptor beta
  IC50: 12 nM

## Oc1ccc2c(c1)O[C@H](c1ccc(OCCN3CCCCC3)cc1)C1=C2CCOc2ccccc21
Estrogen receptor [2]
  IC50: 259 nM
[8]
  Tmax: 4.8 h
[9]
  AUC: 1130 ng·h/mL
[10]
  bioavailability: 9%
Estrogen receptor [3]
  IC50: 100 nM
[11]
  half-life: 5.28 h
Rattus norvegicus [4]
  inhibition in vivo at 1 mg/kg: 5%
Estrogen receptor beta
  IC50: 200 nM
[12]
  Cmax: 30 ng/mL

## Oc1ccc2c(c1)O[C@H](c1ccc(OCCN3CCSCC3)cc1)C1=C2CCOc2cc(O)ccc21
Estrogen receptor [2]
  IC50: 87 nM
[8]
  Tmax: 4.8 h
[9]
  AUC: 1530 ng·h/mL
[10]
  bioavailability: 9%
Estrogen receptor [3]
  IC50: 1.2 nM
[11]
  half-life: 5.28 h
Rattus norvegicus [4]
  inhibition in vivo at 1 mg/kg: 85%
Estrogen receptor beta
  IC50: 27 nM
[12]
  Cmax: 89 ng/mL

## CC(C)(C)C(=O)Oc1ccc2c(c1)O[C@H](c1ccc(OCCN3CCCCC3)cc1)C1=C2COc2cc(OC(=O)C(C)(C)C)ccc21
Rattus norvegicus [13]
  Activity: Active
Rattus norvegicus [14]
  Activity: Active
Rattus norvegicus [15]
  Activity: Active
Rattus norvegicus [16]
  Activity: Active
Rattus norvegicus [17]
  Activity: inactive

## CN(C)CCOc1ccc([C@H]2Oc3cc(O)ccc3C3=C2c2ccccc2OCC3)cc1
Estrogen receptor [2]
  IC50: 8990 nM
Estrogen receptor [3]
  IC50: 180 nM
Rattus norvegicus [4]
  inhibition in vivo at 1 mg/kg: 23%
Estrogen receptor beta
  IC50: 205 nM

## Oc1ccc2c(c1)O[C@@H](c1ccc(OCCN3CCSCC3)cc1)C1=C2CCOc2cc(O)ccc21
Estrogen receptor [2]
  IC50: > 10000 nM
Estrogen receptor [3]
  IC50: 111 nM
Rattus norvegicus [4]
  inhibition in vivo at 1 mg/kg: 0%
Estrogen receptor beta
  IC50: 390 nM

## CC/C(=C(\c1ccccc1)c1ccc(OCCN(C)C)cc1)c1ccccc1 [TAMOXIFEN]
Rattus norvegicus [1]
  stimulation at 1 mg/kg: 109%
Rattus norvegicus [4]
  inhibition in vivo at 1 mg/kg: 0%

## O=C(c1ccc(OCCN2CCCCC2)cc1)c1c(-c2ccc(O)cc2)sc2cc(O)ccc12 [RALOXIFENE]
Rattus norvegicus [18]
  Activity: inactive
Rattus norvegicus [4]
  inhibition in vivo at 1 mg/kg: 105%
Rattus norvegicus [19]
  Activity: Active
Rattus norvegicus [20]
  Activity: Active
Rattus norvegicus [21]
  Activity: Active

## O=C1CCC(=O)N1CCOc1ccc([C@H]2Oc3cc(O)ccc3C3=C2c2ccc(O)cc2OCC3)cc1
Estrogen receptor [2]
  IC50: > 10000 nM
Estrogen receptor [3]
  IC50: 4.8 nM
Rattus norvegicus [4]
  inhibition in vivo at 1 mg/kg: 0%
Estrogen receptor beta
  IC50: 0.64 nM

## O=C(O)CCOc1ccc([C@H]2Oc3cc(O)ccc3C3=C2c2ccc(O)cc2OCC3)cc1
Estrogen receptor [2]
  IC50: > 10000 nM
Estrogen receptor [3]
  IC50: 120 nM
Rattus norvegicus [4]
  inhibition in vivo at 1 mg/kg: 0%
Estrogen receptor beta
  IC50: 250 nM

## CCN(CC)CCOc1ccc([C@@H]2Oc3ccccc3C3=C2c2ccc(O)cc2OCC3)cc1
Rattus norvegicus [1]
  stimulation at 1 mg/kg: 100%
Estrogen receptor [2]
  IC50: 133 nM
Estrogen receptor [3]
  IC50: 9 nM
Rattus norvegicus [4]
  inhibition in vivo at 1 mg/kg: 30%
Estrogen receptor beta
  IC50: 28 nM

## Oc1ccc2c(c1)OCCC1=C2[C@H](c2ccc(OCCN3CCCCCC3)cc2)Oc2cc(F)ccc21
Estrogen receptor [2]
  IC50: 161 nM
Estrogen receptor [3]
  IC50: 5 nM
Rattus norvegicus [4]
  inhibition in vivo at 1 mg/kg: 33%
Estrogen receptor beta
  IC50: 31 nM

## Oc1ccc2c(c1)OCCC1=C2[C@H](c2ccc(OCCN3CCCCCC3)cc2)Oc2ccccc21
Estrogen receptor [2]
  IC50: 68 nM
Estrogen receptor [3]
  IC50: 4.5 nM
Rattus norvegicus [4]
  inhibition in vivo at 1 mg/kg: 28%
Estrogen receptor beta
  IC50: 22 nM

## CCN(CC)CCOc1ccc([C@@H]2Oc3cc(F)ccc3C3=C2c2ccc(O)cc2OCC3)cc1
Estrogen receptor [2]
  IC50: 122 nM
Estrogen receptor [3]
  IC50: 7 nM
Rattus norvegicus [4]
  inhibition in vivo at 1 mg/kg: 11%
Estrogen receptor beta
  IC50: 11 nM

## Oc1ccc2c(c1)O[C@@H](c1ccc(OCCN3CCCCCC3)cc1)C1=C2CCOc2ccccc21
Estrogen receptor [2]
  IC50: 144 nM
Estrogen receptor [3]
  IC50: 4 nM
Rattus norvegicus [4]
  inhibition in vivo at 1 mg/kg: 7%
Estrogen receptor beta
  IC50: 41 nM

## CCN(CC)CCOc1ccc([C@H]2Oc3cc(F)ccc3C3=C2c2ccc(O)cc2OCC3)cc1
Estrogen receptor [2]
  IC50: 113 nM
Estrogen receptor [3]
  IC50: 5 nM
Rattus norvegicus [4]
  inhibition in vivo at 1 mg/kg: 80%
Estrogen receptor beta
  IC50: 108 nM

## OCCOc1ccc(C2Oc3cc(O)ccc3C3=C2c2ccc(O)cc2OCC3)cc1 (stereo not given)
Estrogen receptor [2]
  IC50: > 10000 nM
Estrogen receptor [3]
  IC50: 310 nM
Rattus norvegicus [4]
  inhibition in vivo at 1 mg/kg: 0%
Estrogen receptor beta
  IC50: 11 nM

## Oc1ccc2c(c1)OC(c1ccc(OCCN3CCCCC3)cc1)C1=C2CCOc2cc(O)ccc21 (stereo not given)
Estrogen receptor [2]
  IC50: 8 nM
Estrogen receptor [3]
  IC50: 13 nM
Rattus norvegicus [4]
  inhibition in vivo at 1 mg/kg: 77%
Estrogen receptor beta
  IC50: 31 nM
